Active and inactive are the calls of the source. The calls are words filed in the database; no cut-off is given here.
Legend:
Calf thymus DNA [1] = assay: Binding affinity to calf thymus DNA assessed as induction of hypochromatic effect by spectrophotometry; type: nucleic-acid assay; conditions: Bos taurus
Method in brief: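 UV-vis absorption spectra of a fixed compound concentration were recorded during stepwise addition of calf thymus DNA in 30 mM Tris-HCl (pH 7.5). Hypochromicity and bathochromic shift were monitored, and the binding constant was calculated from an equation applied to the absorbance data.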

Nucleic Acid [2] = assay: Induction of DNA cleavage measured using 2 hrs UV-irradiated Escherichia coli super coiled pBR322 DNA assessed as formation of relaxed open circular form 2 DNA at 100 uM by agarose gel electrophoresis; type: nucleic-acid assay
Method in brief: (§1)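 Supercoiled pBR322 plasmid (0.05 mM bp) in Tris-HCl (pH 7.5) was incubated with compound at 37 °C and irradiated with 365 nm UV for 2 h. Controls were DNA alone, with and without irradiation. Cleavage forms were resolved on 1% agarose gel electrophoresis.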

Calf thymus DNA [3] = assay: Binding affinity to calf thymus DNA assessed as DNA damage at increasing compound to DNA ratio by viscosity measurement; type: nucleic-acid assay; conditions: Bos taurus
Method in brief: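 Calf thymus DNA was dissolved in 30 mM Tris-HCl (pH 7.5), held overnight at 4 °C, sonicated for 10 min and filtered to remove insoluble material. Viscosity was then measured as the compound-to-DNA ratio was increased.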

Nucleic Acid [4] = assay: Induction of DNA cleavage measured using 2 hrs UV-irradiated Escherichia coli super coiled pBR322 DNA assessed as formation of linear form 3 DNA at 100 uM by agarose gel electrophoresis; type: nucleic-acid assay; method in brief: as §1
MCF7 [5] = assay: Cytotoxicity against human MCF7 cells after 48 hrs by MTT assay; type: functional, cell-based; conditions: MCF7, 48 h
Method in brief: (§2)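 MCF-7 and 7721 cells were plated at 1 × 10⁵ cells/ml and exposed for 48 h to a concentration range of compound added from DMSO (final DMSO/medium below 0.001). MTT (5 mg/mL stock in PBS) was added for 3 h, and formazan was dissolved in SDS 200 g/L/50% formamide lysis buffer (pH 4.7). Absorbance was read at 570 nm, with ≥3 experiments. IC50 was taken from mean % absorbance plotted against concentration.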

HeLa [6] = assay: Cytotoxicity against human HeLa cells after 48 hrs by MTT assay; type: functional, cell-based
SMMC-7721 [7] = assay: Cytotoxicity against human SMMC7721 cells after 48 hrs by MTT assay; type: functional, cell-based; conditions: SMMC-7721, 48 h; method in brief: as §2
MCF7 [8] = assay: Ratio of IC50 for amonafide to compound for human MCF7 cells; type: functional
Method in brief: (§3)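 The ratio compares IC50s from the 48 h MTT assay on MCF-7 or 7721 cells (1 × 10⁵ cells/ml, readout at 570 nm, ≥3 experiments). Amonafide was run as the control under the same conditions, and the ratio is its IC50 divided by the compound's.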

HeLa [9] = assay: Ratio of IC50 for amonafide to compound for human HeLa cells; type: functional
SMMC-7721 [10] = assay: Ratio of IC50 for amonafide to compound for human SMMC7721 cells; type: functional; method in brief: as §3
Calf thymus DNA [11] = assay: Binding affinity to calf thymus DNA at compound to DNA ratio of <= 0.20 by circular dichroism; type: nucleic-acid assay; conditions: Bos taurus
Method in brief: (§4)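 CD spectra were recorded on calf thymus DNA at a fixed concentration in Tris-HCl buffer (pH 7.0). Compound was titrated at R (compound/DNA) ratios of 0.02, 0.04, 0.10, 0.16, 0.20, 0.30, 0.40, 0.60, 0.80, 1.00, 1.2 and 1.40, and compared with free DNA.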

Calf thymus DNA [12] = assay: Binding affinity to calf thymus DNA at compound to DNA ratio of >0.20 to < 0.80 by circular dichroism; type: nucleic-acid assay; conditions: Bos taurus; method in brief: as §4
Calf thymus DNA [13] = assay: Binding affinity to calf thymus DNA at compound to DNA ratio of > 0.80 by circular dichroism; type: nucleic-acid assay; conditions: Bos taurus; method in brief: as §4

Compound | Kb (Calf thymus DNA [1]) | Activity (Nucleic Acid [2]) | Activity (Calf thymus DNA [3]) | Activity (Nucleic Acid [4]) | IC50 (MCF7 [5]) | IC50 (HeLa [6]) | IC50 (SMMC-7721 [7]) | Ratio IC50 (MCF7 [8]) | Ratio IC50 (HeLa [9]) | Ratio IC50 (SMMC-7721 [10]) | Activity (Calf thymus DNA [11]) | Activity (Calf thymus DNA [12]) | Activity (Calf thymus DNA [13])
CN(C)CCN1C(=O)c2cccc3c(-n4cc(-c5ccccc5)nn4)ccc(c23)C1=O | 2.95 ×10⁵ /M | Active | Active | Active | 323 nM | 1020 nM | 463 nM | 5.2 | 1.7 | 9.2 | – | – | –
CN(C)CCN1C(=O)c2cccc3cc(N)cc(c23)C1=O [AMONAFIDE] | – | – | – | – | 1680 nM | 1730 nM | 4270 nM | – | – | – | – | – | –
O=C1c2cccc3c(-n4cc(-c5ccccc5)nn4)ccc(c23)C(=O)N1CCO | – | Active | inactive | – | > 100000 nM | > 100000 nM | > 100000 nM | – | – | – | – | – | –
O=C1c2cccc3c(-n4cc(-c5ccccc5)nn4)ccc(c23)C(=O)N1CCN1CCNCC1 | – | Active | – | – | 836 nM | 96700 nM | 1540 nM | – | – | – | – | – | –
CCN(CC)CCN1C(=O)c2cccc3c(-n4cc(-c5ccccc5)nn4)ccc(c23)C1=O | – | Active | – | Active | 1090 nM | 26900 nM | 1890 nM | – | – | – | Active | Active | inactive
CCCCN1C(=O)c2cccc3c(-n4cc(-c5ccccc5)nn4)ccc(c23)C1=O | – | Active | – | – | 19500 nM | 19600 nM | 32900 nM | – | – | – | – | – | –

Source: ChEMBL document CHEMBL1759858, “The novel anti-tumor agents of 4-triazol-1,8-naphthalimides: synthesis, cytotoxicity, DNA intercalation and photocleavage” (Eur J Med Chem, 2011)
